Bioassay records: PubChem, several laboratories
This is a sample that favours compounds with a hit; in the whole collection about 3.3% have one here.
ROMK primary – modulators of human ROMK potassium channel | Tet-inducible ROMK, thallium flux fluorescence; actives lie on both sides | P48048 | AID 1918 | 130,000 tested, 2% active | B-score at 10 µM;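 active = signal ratio slope over the read window, or its plate-corrected B-score, at least 3 SD from the plate mean, either direction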;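 also: B-score of the F/F0 ratio slope over 7 to 12 s after thallium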
Target sequence (P48048 whole entry, looked up): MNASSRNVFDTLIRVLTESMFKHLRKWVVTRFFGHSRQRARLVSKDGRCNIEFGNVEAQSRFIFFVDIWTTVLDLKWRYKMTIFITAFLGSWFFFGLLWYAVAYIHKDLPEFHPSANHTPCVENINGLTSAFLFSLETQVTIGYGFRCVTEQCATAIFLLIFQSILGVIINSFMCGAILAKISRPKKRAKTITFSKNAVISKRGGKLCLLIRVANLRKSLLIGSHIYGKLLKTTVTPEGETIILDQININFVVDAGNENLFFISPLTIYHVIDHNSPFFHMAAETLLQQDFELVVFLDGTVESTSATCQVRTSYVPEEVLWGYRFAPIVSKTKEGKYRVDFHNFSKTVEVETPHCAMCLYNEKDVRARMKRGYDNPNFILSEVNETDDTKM
ABCG2 inh – human ABCG2 inhibition, ABCB1 as counter-screen. AID 1325. 190,000 tested, 0.1% active. inhibition, % at 6.6 µM. IgMXP3 cells, JC-1 efflux, flow cytometry. Q9UNQ0;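 active = inhibition above 80%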;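 also: 0% = DMSO and 100% = nicardipine control wells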
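System: two drug-resistant human cell lines, ABCG2 and ABCB1; controls: nicardipine high and DMSO low controls; times: 10 min exposure at 25 °C with rotation, no wash; detection: flow cytometry of retained JC-1 fluorescence; read-out basis: percent efflux inhibition, scaled nicardipine 100% to DMSO 0%; doses: one concentration, 6.6 µM final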
PMI act satM6P – activators of human phosphomannose isomerase at near-saturating mannose 6-phosphate | 190,000 tested, 0.34% active | coupled PMI enzyme assay, resazurin fluorescence, 20 min; stronger effect = higher value; 1 = untreated enzyme, 0 = substrate-free blank | activation factor at 20 µM | AID 1216 | P34949;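 active = activation factor of 2 or more at 20 µM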
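Test system: human phosphomannose isomerase with PGI, G6PDH, diaphorase coupling enzymes / Doses: 20 µM compound, 1% DMSO / Times: enzyme reaction with compound 20 min at room temperature / Measured by: Diaphorase-driven resazurin-to-resorufin fluorescence, excitation 544, emission 590 nm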
ABCB1 inh – blocks JC-1 efflux by human ABCB1 transporter; P08183; CCRF-Adr cells, flow cytometry; inhibition, % at 6.6 µM; 190,000 tested, 0.067% active; in the data active = inhibition above about 40%;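 also: 0% = vehicle and 100% = reference inhibitor; higher value means more JC-1 retained so stronger ABCB1 efflux block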
PMI activator – activators of human phosphomannose isomerase; P34949; purified human PMI, coupled resazurin fluorescence, 20 min; stronger effect = higher value; 1 = vehicle control, 0 substrate-free wells; activation factor at 20 µM; 190,000 tested, 0.005% active;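 active = activation factor of 2 or more at 20 µM, relative to plate controls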
KCC2 mod – KCC2 (human) Cl- transport modulation; Q9H2X9; KCC2 cells, thallium flux FluoZin-2 fluorescence; B-score of Tl+ flux slope (higher = more flux/activation; lower = inhibition) at 10 µM; 190,000 tested, 2.2% active;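 active = thallium flux slope and its plate-corrected score both differing from the plate sample mean at a set confidence after two filtering rounds, in either direction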;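 also: slope of fluorescence scaled to starting intensity during 10 to 20 s after thallium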
KCC2 sec1 – KCC2 (human) modulation, secondary assay. shares compounds with KCC2 mod. normalised thallium flux (F/F0 slope) at 10 µM. 3,700 tested, 15% active. HEK293-KCC2, thallium flux, FluoZin2 fluorescence; stronger effect = higher value;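 active = thallium flux slope above the same plate's solvent-only control mean plus 3 SD; inconclusive = the two replicate wells disagree; inactive = no significant difference from solvent-only control wells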
KCC2 bumet counter – thallium flux despite bumetanide block in KCC2 cells, secondary assay 3; normalized thallium flux at 10 µM; shares compounds with KCC2 mod; HEK293-KCC2 + bumetanide/ouabain, thallium flux FluoZin2; stronger effect = higher value; AID 1714; 3,700 tested, 49% active;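 active = thallium entry rate above the same plate's blocked-transporter control wells by more than 3 SD; inconclusive = the two repeat wells disagree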;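 also: raw slope of fluorescence over initial fluorescence between 10 and 20 s after thallium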
KCC2 sec2 – confirmation of human KCC2 transport modulators; 3,700 tested, 23% active; shares compounds with KCC2 mod; AID 1715; normalized thallium flux at 10 µM; HEK293-KCC2, thallium flux FluoZin2 fluorescence; actives lie on both sides; F/F0 rise rate, 10–20 s post-thallium;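 active = thallium flux slope more than 3 SD above or below the plate's solvent-only control mean, mostly below; inconclusive = the two repeat wells disagreed; inactive = no significant shift from solvent-only controls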;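 also: raw slope with 0.1% DMSO as baseline and bumetanide as block control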
HEK293 Tl flux – acts in parental HEK cells, KCC2 counter-screen; shares compounds with KCC2 mod; HEK293 parental cells, thallium flux FluoZin2, ouabain; baseline-ratio fluorescence slope, 10–20 s after thallium; thallium flux rate (normalised fluorescence) at 10 µM; 3,700 tested, 46% active;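 active = thallium flux rate significantly above the same plate's solvent-only control wells, beyond their mean plus 3 SD; inconclusive = the two replicate wells gave conflicting results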
KCC2 ouabain – modulates human KCC2 on retest with ouabain. raw Tl+ flux slope (below DMSO = inhibition, above = activation) at 10 µM. HEK293-KCC2, thallium flux FluoZin2 fluorescence; bidirectional: low = inhibitor, high = activator. 3,700 tested, 48% active. shares compounds with KCC2 mod;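 active = thallium flux slope beyond 3 SD from same-plate DMSO control mean in most replicates, usually higher, sometimes lower; inconclusive = repeat tests gave conflicting results; inactive = no significant difference from controls in most replicates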;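 also: slope of initial-normalized fluorescence between seconds 10 and 20 after thallium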
HEK counter2 – acts in parental HEK cells, second KCC2 counter-screen; thallium flux slope at 10 µM; AID 1718; 3,700 tested, 33% active; HEK293 parental, thallium flux FluoZin-2 fluorescence slope; shares compounds with KCC2 mod;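 active = thallium flux slope above the same plate's solvent-control mean plus 3 SD in both duplicate wells; inconclusive = duplicate wells that disagreed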;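 also: run without ouabain in cells lacking the KCC2 cotransporter; slope of fluorescence scaled to its starting value between 10 and 20 s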
* hit, by the source's call; ? = inconclusive; · = not tested or not shown.

SMILES	ROMK primary	ABCG2 inh	PMI act satM6P	ABCB1 inh	PMI activator	KCC2 mod	KCC2 sec1	KCC2 bumet counter	KCC2 sec2	HEK293 Tl flux	KCC2 ouabain	HEK counter2
Cc1ccccc1Nc1nc(N)nc(CN(C)Cc2ccccc2Cl)n1	-0.106	4.8	0.9	0.8	0.9	-1.02	·	·	·	·	·	·
CCOC(=O)c1c(NC(=S)Nc2ccc(OC)cc2)sc2c1CCC2	·	16.9	0.9	1.1	0.8	-1.25	·	·	·	·	·	·
O=C(c1ccc2c(c1)OCCO2)N1CCN(Cc2ccccc2)CC1	·	2.7	0.9	0.6	0.9	-2.43	·	·	·	·	·	·
C=CCc1ccccc1OCC(O)CN1CCN(C(=O)OCC)CC1 (configuration not stated)	·	7.7	1.2	2.7	1.1	-0.564	·	·	·	·	·	·
O=C(CCNS(=O)(=O)c1cccc2nonc12)NCCc1ccc(Cl)cc1	·	5.1	0.9	1.2	0.8	-3.56*	?	0.00586	0.0319	0.00694	0.017*	0.00951
CSc1ccccc1NC(=S)Nc1ccccc1C(F)(F)F	-0.0619	0.3	1	0.2	1.1	4.73*	0.00745	0.0115*	0.0328	0.0125*	?	0.0122
CCOC(=O)c1c(-n2cnnn2)sc2c1CCCC2	·	·	·	·	·	-2.84	·	·	·	·	·	·
COc1ccc(N(CC(=O)N2CCC(Cc3ccccc3)CC2)S(C)(=O)=O)cc1	-1.75	-0.1	1	0.2	0.9	-4.95*	0.006	0.00384	?	0.00612*	0.0153*	0.0101
COc1ccc(-c2nc(N)c(C#N)c(-c3cccnc3)c2C)cc1	-0.112	·	·	·	·	0.0132	·	·	·	·	·	·
O=C(Cc1ccc(Cl)cc1)Nc1cccc(-c2nnc(-c3ccco3)o2)c1	2.25e-05	2.6	0.9	0.2	0.9	0.689	·	·	·	·	·	·
NNC(=O)C(Cc1c[nH]c2ccccc12)NC(=O)c1ccccc1 (configuration not stated)	-0.519	·	·	·	·	-0.0682	·	·	·	·	·	·
Cc1cc(C)cc(NC(=S)NCc2cccs2)c1	-1.17	-0.4	1.1	-0.3	1.1	-0.00368	·	·	·	·	·	·
Fc1ccc(NC(=S)Nc2ccc(Cl)cc2Cl)cc1	-1.09	3.0	1	0.0	1	4.46*	0.0102	0.0417*	0.0348	0.0161*	?	0.0131*
Cn1c(CCNC(=O)c2ccccc2)nc2cc(NC(=O)C3CCCCC3)ccc21	0.169	7.3	0.9	-0.3	0.9	-1.63	·	·	·	·	·	·
Cc1cccc(C)c1NC(=O)CSc1nnc(Cn2nnc(-c3ccccc3)n2)n1-c1ccccc1	·	2.8	1	1.1	1	-5.31*	0.00777	0.00568	0.032	0.00722	0.0223	0.0104
CCCCn1c(SCC(N)=O)nc2c(sc3ccccc32)c1=O	-0.775	21.2	0.9	1.2	0.9	0.599	·	·	·	·	·	·
Oc1c(C=C2N=c3ccccc3=N2)sc(=S)n1-c1ccccc1	0.233	-2.7	1.1	-0.9	1	0.171	·	·	·	·	·	·
